Reference: ChEMBL document CHEMBL3232873, “Development of a bioavailable μ opioid receptor (MOPr) agonist, δ opioid receptor (DOPr) antagonist peptide that evokes antinociception without development of acute tolerance” (J Med Chem, 2014)
Calls of active or inactive are those of the source. *1 amine or outer side, *2 acyl side, *3 side chain or, on linkers, in order; H or OH if unused. Where a SMILES comes first, the peptide text is derived from it. Bridges are numbered along the chain shown (N, C = ends). [ ]: non-standard residue; d: D form. The star is where a group is joined. βGlc = OC[C@H]1O[C@@H](*)[C@H](O)[C@@H](O)[C@@H]1O; Dmt = Cc1cc(O)cc(C)c1C[C@H](N)C(=O)O; dPen = CC(C)(S)[C@@H](N)C(=O)O; Aic = NC1(C(=O)O)Cc2ccccc2C1; CH2CH2 = C(C[*:2])[*:1]

How the values were obtained:
[1] = target: Mu-type opioid receptor (Rattus norvegicus) (UniProt P33535); assay: Agonist activity at rat mu opioid receptor expressed in rat C6 cells assessed as stimulation of [35S]-GTPgammaS binding after 1 hr by GF/C filters relative to control; format: functional, cell-based
Sequence of Mu-type opioid receptor (Rattus norvegicus) (P33535 whole entry): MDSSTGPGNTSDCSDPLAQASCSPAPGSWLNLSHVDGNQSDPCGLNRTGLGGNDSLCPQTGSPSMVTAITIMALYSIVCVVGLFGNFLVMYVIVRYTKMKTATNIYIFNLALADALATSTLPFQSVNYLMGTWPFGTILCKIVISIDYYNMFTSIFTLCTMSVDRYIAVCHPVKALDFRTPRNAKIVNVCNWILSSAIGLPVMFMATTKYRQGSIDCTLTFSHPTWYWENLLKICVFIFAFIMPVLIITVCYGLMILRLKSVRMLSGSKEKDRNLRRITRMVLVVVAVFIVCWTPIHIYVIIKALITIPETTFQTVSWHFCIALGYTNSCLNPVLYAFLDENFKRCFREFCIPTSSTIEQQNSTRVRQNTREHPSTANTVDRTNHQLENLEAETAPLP
Method in brief: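 C6 glioma membranes (rat MOPr, stable; 10–20 μg protein) incubated 1 h at room temperature in 50 mM Tris-HCl, 100 mM NaCl, 5 mM MgCl2, pH 7.4, with 0.1 nM [35S]GTPγS, 30 μM GDP and varying peptide concentrations. GF/C filtration, counting. […] EC50 and maximum from nonlinear regression. At least three assays in duplicate.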

[2] = target: Delta-type opioid receptor (Rattus norvegicus) (UniProt P33533); assay: Agonist activity at rat delta opioid receptor expressed in rat C6 cells assessed as stimulation of [35S]-GTPgammaS binding after 1 hr by GF/C filters relative to control; format: functional, cell-based
Sequence of Delta-type opioid receptor (Rattus norvegicus) (P33533 whole entry): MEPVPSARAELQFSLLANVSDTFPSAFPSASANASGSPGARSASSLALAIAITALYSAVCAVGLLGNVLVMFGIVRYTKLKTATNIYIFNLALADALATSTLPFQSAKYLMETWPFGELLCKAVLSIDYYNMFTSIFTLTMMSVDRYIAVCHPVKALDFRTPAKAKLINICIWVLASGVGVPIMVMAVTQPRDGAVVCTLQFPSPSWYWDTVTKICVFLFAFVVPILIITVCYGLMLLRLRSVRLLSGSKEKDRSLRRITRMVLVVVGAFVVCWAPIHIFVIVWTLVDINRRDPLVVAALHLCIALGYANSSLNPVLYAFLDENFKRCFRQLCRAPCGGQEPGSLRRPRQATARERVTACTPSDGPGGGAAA
Method in brief: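 Membranes (10–20 μg protein) from C6 glioma cells stably expressing rat DOPr, incubated 1 h at room temperature in 50 mM Tris-HCl, 100 mM NaCl, 5 mM MgCl2, pH 7.4, with 0.1 nM [35S]GTPγS, 30 μM GDP and varied peptide concentrations. GF/C filtration, scintillation counting. […] At least three assays in duplicate.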

[3] = target: Kappa-type opioid receptor (Homo sapiens) (UniProt P41145); assay: Agonist activity at human kappa opioid receptor expressed in rat C6 cells assessed as stimulation of [35S]-GTPgammaS binding after 1 hr by GF/C filters relative to control; format: functional, cell-based
Sequence of Kappa-type opioid receptor (Homo sapiens) (P41145 whole entry): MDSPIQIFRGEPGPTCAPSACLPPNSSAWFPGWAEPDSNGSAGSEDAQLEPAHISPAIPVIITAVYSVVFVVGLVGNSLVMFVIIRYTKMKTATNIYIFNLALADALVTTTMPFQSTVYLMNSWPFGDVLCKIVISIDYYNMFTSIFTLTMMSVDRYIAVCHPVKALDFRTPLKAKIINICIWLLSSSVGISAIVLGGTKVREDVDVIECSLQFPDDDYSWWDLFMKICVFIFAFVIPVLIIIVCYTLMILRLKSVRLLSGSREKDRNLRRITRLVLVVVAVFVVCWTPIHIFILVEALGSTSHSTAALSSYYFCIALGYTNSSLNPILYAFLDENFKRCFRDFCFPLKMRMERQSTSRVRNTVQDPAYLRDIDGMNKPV

[4] = target: Delta-type opioid receptor (Rattus norvegicus) (UniProt P33533); assay: Antagonist activity at rat delta opioid receptor expressed in rat C6 cells assessed as [35S]-GTPgammaS binding after 1 hr by GF/C filters; format: functional, cell-based
Method in brief: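 Membranes (10–20 μg protein/well) from C6 glioma cells stably expressing rat DOPr were incubated 1 h at room temperature in 50 mM Tris-HCl, 100 mM NaCl, 5 mM MgCl2, pH 7.4, with 0.1 nM [35S]GTPγS and 30 μM GDP. Bound label was filtered, washed 10× with cold buffer, and scintillation-counted. Ke was derived by formula using a single peptide concentration. Mean ± SEM, ≥3 assays in duplicate.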

Mus musculus [5] = assay: Antinociceptive effect in C57BL/6 mouse assessed as tail withdrawal latency at 10 mg/kg, ip by warm water tail withdrawal assay relative to 20 secs cutoff time; format: functional; conditions: route intraperitoneal
Method in brief: (§1)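 Adult male and female C57BL/6 mice (20–35 g, 8–16 weeks). Saline ip, then baseline latency 30 min later. Cumulative ip doses in saline were given at 30 min intervals, with latency read 30 min after each dose. Tail tip (2–3 cm) placed in 50 °C water; withdrawal or flick latency recorded, 20 s cutoff.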

Mus musculus [6] = species on record: Mus musculus; assay: Antinociceptive effect in C57BL/6 mouse assessed as tail withdrawal latency by warm water tail withdrawal assay relative to 20 secs cutoff time; format: functional, organism-based; method in brief: as §1
Mus musculus [7] = assay: Antinociceptive effect in C57BL/6 mouse assessed as tail withdrawal latency at 10 mg/kg, ip measured between 30 and 60 mins by warm water tail withdrawal assay relative to 20 secs cutoff time; format: functional, organism-based; set-up: dose 10 mg/kg
Mus musculus [8] = assay: Antinociceptive effect in C57BL/6 mouse assessed as tail withdrawal latency at 10 mg/kg, ip by warm water tail withdrawal assay in presence of 3.2 mg/kg, ip naltrexone nonselective opioid antagonist; format: functional, organism-based
Method in brief: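 C57BL/6 mice, both sexes. Saline or 3.2 mg/kg naltrexone ip 30 min before 10 mg/kg test compound ip, all in saline. Tail-withdrawal latency in 50 °C water (20 s cutoff) read 30 min after pretreatment and 30 min after test injection.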

Mus musculus [9] = assay: Antinociceptive effect in C57BL/6 mouse assessed as maximum effect at 10 mg/kg, ip after 30 mins by acute tolerance/warm water tail withdrawal assay; format: functional, organism-based; set-up: dose 10 mg/kg
Method in brief: (§2)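 Separate groups of C57BL/6 mice got ip saline or 10 mg/kg compound after baseline, with 50 °C tail-withdrawal latency (20 s cutoff) at 15, 30, 45, 60 and 90 min. At 90–120 min all mice received 10 mg/kg ip, read at 15, 30, 60 and 90 min. AUC over baseline was computed per mouse and averaged by group; naive and pretreated groups compared by t-test.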

Mus musculus [10] = assay: Antinociceptive effect in C57BL/6 mouse assessed as maximum effect at 10 mg/kg, ip after 90 mins by acute tolerance/warm water tail withdrawal assay; format: functional, organism-based; set-up: dose 10 mg/kg; method in brief: as §2
Mus musculus [11] = assay: Antinociceptive effect in C57BL/6 mouse assessed as maximum effect at 10 mg/kg, ip after 90 mins followed by treated with second dose measured up to 200 mins by acute tolerance/warm water tail withdrawal assay; format: functional, organism-based; set-up: dose 10 mg/kg; method in brief: as §2

| SMILES | Efficacy [1] [%] | Efficacy [2] | Efficacy [3] | Ke [4] [nM] | Activity (Mus musculus [5]) [%] | Activity (Mus musculus [6]) | Activity (Mus musculus [7]) | Activity (Mus musculus [8]) | Activity (Mus musculus [9]) | Activity (Mus musculus [10]) | Activity (Mus musculus [11]) |
| --- | --- | --- | --- | --- | --- | --- | --- | --- | --- | --- | --- |
| Cc1cc(O)cc(C)c1C[C@H](N)C(=O)N[C@@H]1CSCCSC(C)(C)[C@H](C(=O)O)NC(=O)C2(Cc3ccccc3C2)NC1=O (H-[Dmt][dC][Aic][dPen]-OH; linker 2-4 via CH2CH2) | 59 | inactive | inactive | 4.4 |  |  |  |  |  |  |  |
| Cc1cc(O)cc(C)c1C[C@H](N)C(=O)N[C@@H]1CSCCSC(C)(C)[C@H](C(=O)N[C@@H](CO[C@@H]2O[C@H](CO)[C@@H](O)[C@H](O)[C@H]2O)C(N)=O)NC(=O)C2(Cc3ccccc3C2)NC1=O (H-[Dmt][dC][Aic][dPen]S(βGlc)-NH2; linker 2-4 via CH2CH2) |  | inactive | inactive | 6.1 | 80 | Dose-dependent effect | Active | inactive | Active | inactive | Active |
| Cc1cc(O)cc(C)c1C[C@H](N)C(=O)N[C@@H]1CSCCSC(C)(C)[C@H](C(=O)N[C@@H](CO)C(N)=O)NC(=O)C2(Cc3ccccc3C2)NC1=O (H-[Dmt][dC][Aic][dPen]S-NH2; linker 2-4 via CH2CH2) |  | inactive | inactive |  |  |  |  |  |  |  |  |
| Cc1cc(O)cc(C)c1C[C@H](N)C(=O)N[C@@H]1CSCCSC(C)(C)[C@H](C(=O)N[C@@H](CO)C(=O)O)NC(=O)C2(Cc3ccccc3C2)NC1=O (H-[Dmt][dC][Aic][dPen]S-OH; linker 2-4 via CH2CH2) |  | inactive | inactive |  |  |  |  |  |  |  |  |
